According to ChEMBL document CHEMBL5325428 (Eur J Med Chem, 2023):

Assays:
[1] = system: SARS-CoV-2; assay: Antiviral activity against SARS-CoV-2 Wuhan-HU-1 infected in HEK293T cells assessed as inhibition of viral replication incubated for 30 hrs by luciferase reporter gene assay; format: functional, organism-based; conditions: Severe acute respiratory syndrome coronavirus 2, Wuhan-HU-1, HEK-293T
Procedure, shortened: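 This is a non-infectious Wuhan-Hu-1 replicon system, not infectious virus. Replicon RNA was electroporated into 293T cells, which were then incubated for 30 h with compound at 2, 0.5, 0.1 and 0.02 µM or with 0.1% DMSO. Read-out was luciferase activity. Values are mean ± SD.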

[2] = target: Replicase polyprotein 1ab (Severe acute respiratory syndrome coronavirus 2, UniProt P0DTD1); assay: Inhibition of N-terminal His6-tagged full length SARS-CoV-2 3CLpro using FAM-SAVLQ as substrate preincubated with enzyme for 1 hr followed by susbtrate addition and measured after 1 hr by FRET assay
[3] = Inhibition of MERS-CoV 3CLpro using FAM-SAVLQ as substrate preincubated with enzyme for 1 hr followed by susbtrate addition and measured after 1 hr by FRET assay; parameters: species or system Middle East respiratory syndrome-related coronavirus
[4] = Cytotoxicity against human HEK293T cells assessed as reduction in cell viability incubated for 72 hrs by CytoTox 96 nonradioactive assay; format: toxicity, cell-based, HEK-293T
[5] = Safety index, ratio of CC50 for cytotoxicity against human HEK293T cells to EC50 for antiviral activity against SARS-CoV-2 Wuhan-HU-1 infected in HEK293T cells; format: toxicity, cell-based; conditions: read-out: Ratio CC50/EC50
Procedure, shortened: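 In vitro safety index was calculated as the 293T CC50 divided by the SARS-CoV-2 replicon EC50.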

[6] = system: Feline infectious peritonitis virus; assay: Antiviral activity against FIPV 1146 infected in CRFK cells assessed as inhibition of viral replication incubated for upto 168 hrs by TCID50 method; format: functional, organism-based; conditions: Alphacoronavirus 1, 1146, CRFK
Procedure, shortened: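 Crandell-Rees feline kidney cells infected with FIPV-1146; test compounds added to the medium at various concentrations. EC50 was fitted from the dose-dependent inhibition curve with a variable slope. Values are mean ± SD.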

[7] = target: Prothrombin (Homo sapiens, UniProt P00734); assay: Inhibition of human thrombin; format: toxicity
Procedure, shortened: (§1)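 Commercial purified human proteases were assayed following the manufacturers' procedures. IC50 values are mean ± SD.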

[8] = target: chymotrypsin (Homo sapiens, UniProt P17538+P40313+Q6GPI1+Q99895); assay: Inhibition of human chymotrypsin; format: toxicity; procedure, shortened: as §1
[9] = target: T1, Neutrophil elastase (Homo sapiens, UniProt P08246); assay: Inhibition of human neutrophil elastase; format: toxicity; procedure, shortened: as §1
T1 sequence (P08246 whole entry): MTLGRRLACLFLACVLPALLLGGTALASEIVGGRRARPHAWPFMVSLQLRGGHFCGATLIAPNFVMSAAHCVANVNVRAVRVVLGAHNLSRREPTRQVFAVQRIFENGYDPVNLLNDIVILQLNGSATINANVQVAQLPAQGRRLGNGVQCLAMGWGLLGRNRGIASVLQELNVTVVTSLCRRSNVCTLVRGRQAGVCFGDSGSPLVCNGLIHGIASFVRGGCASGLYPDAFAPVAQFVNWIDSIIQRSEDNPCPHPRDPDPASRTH

[10] = target: Cathepsin B (Homo sapiens, UniProt P07858); assay: Inhibition of human Cathepsin B; format: toxicity; procedure, shortened: as §1
[11] = target: Cathepsin D (Homo sapiens, UniProt P07339); assay: Inhibition of human Cathepsin D; format: toxicity; procedure, shortened: as §1
Sequence of Cathepsin D (P07339 65-162 limits assumed): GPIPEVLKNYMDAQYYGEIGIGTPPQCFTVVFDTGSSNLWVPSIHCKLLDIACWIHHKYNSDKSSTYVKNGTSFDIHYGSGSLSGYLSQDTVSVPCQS
Sequence of Cathepsin D (P07339 169-412 limits assumed): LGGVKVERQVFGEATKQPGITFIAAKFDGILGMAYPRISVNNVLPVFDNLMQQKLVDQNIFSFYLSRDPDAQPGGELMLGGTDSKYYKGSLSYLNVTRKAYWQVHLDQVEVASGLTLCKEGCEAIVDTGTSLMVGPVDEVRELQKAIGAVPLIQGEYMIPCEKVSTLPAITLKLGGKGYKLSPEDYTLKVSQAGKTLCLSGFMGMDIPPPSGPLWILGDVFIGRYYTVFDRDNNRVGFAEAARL

[12] = target: T2, Cathepsin G (Homo sapiens, UniProt P08311); assay: Inhibition of human Cathepsin G; format: toxicity; procedure, shortened: as §1
T2 sequence (P08311 whole entry): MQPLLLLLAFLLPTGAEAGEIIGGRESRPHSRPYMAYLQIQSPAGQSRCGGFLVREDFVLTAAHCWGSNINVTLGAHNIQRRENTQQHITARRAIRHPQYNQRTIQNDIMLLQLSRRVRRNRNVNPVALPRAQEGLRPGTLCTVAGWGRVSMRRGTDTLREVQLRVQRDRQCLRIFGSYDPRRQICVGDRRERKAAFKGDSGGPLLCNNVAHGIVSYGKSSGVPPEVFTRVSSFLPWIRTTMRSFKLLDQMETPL

[13] = target: Procathepsin L (Homo sapiens, UniProt P07711); assay: Inhibition of human Cathepsin L; format: toxicity; procedure, shortened: as §1
Sequence of Procathepsin L (P07711 whole entry): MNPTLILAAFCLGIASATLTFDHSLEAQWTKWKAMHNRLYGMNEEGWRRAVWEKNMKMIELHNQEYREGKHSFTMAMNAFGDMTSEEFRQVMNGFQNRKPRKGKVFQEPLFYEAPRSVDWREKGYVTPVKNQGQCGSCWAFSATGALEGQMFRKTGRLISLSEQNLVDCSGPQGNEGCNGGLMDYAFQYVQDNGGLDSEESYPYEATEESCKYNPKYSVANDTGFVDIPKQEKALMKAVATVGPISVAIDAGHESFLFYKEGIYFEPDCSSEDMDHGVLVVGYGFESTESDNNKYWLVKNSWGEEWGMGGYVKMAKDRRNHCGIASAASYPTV

Structure (SMILES) | EC50 [1] | IC50 [2] | IC50 [3] | CC50 at 72 h [4] | selectivity ratio [5] | EC50 [6] | IC50 [7] | IC50 [8] | IC50 [9] | IC50 [10] | IC50 [11] | IC50 [12] | IC50 [13]
CC(C)C[C@H](NC(=O)OCC(C)(C)Sc1cccc(Cl)c1)C(=O)N[C@H](C=O)C[C@@H]1CCNC1=O | 10 nM | 150 nM | 110 nM | > 50 µM | 3330 | 190 nM | > 50 µM | > 50 µM | > 50 µM | 1400 nM | > 50 µM | > 50 µM | 30 nM
CC(C)C[C@H](NC(=O)OCC(C)(C)Sc1ccccc1)C(=O)N[C@H](C=O)C[C@@H]1CCNC1=O | 12 nM | 70 nM | 80 nM | > 50 µM | 3330 | 80 nM | > 50 µM | > 50 µM | > 50 µM | 1900 nM | > 50 µM | > 50 µM | 30 nM
[2H]C([2H])(OC(=O)N[C@@H](CC(C)C)C(=O)N[C@H](C=O)C[C@@H]1CCNC1=O)C(C)(C)Oc1ccc(Cl)cc1 | 15 nM | 170 nM | – | > 50 µM | 3330 | 100 nM | > 50 µM | > 50 µM | > 50 µM | 800 nM | > 50 µM | > 50 µM | 40 nM
CC(C)C[C@H](NC(=O)OCC(C)(C)Oc1cccc(Cl)c1)C(=O)N[C@H](C=O)C[C@@H]1CCNC1=O | 13 nM | 190 nM | – | > 50 µM | 3330 | 60 nM | > 50 µM | > 50 µM | > 50 µM | 900 nM | > 50 µM | > 50 µM | 20 nM
CC(C)C[C@H](NC(=O)OCC(C)(C)Sc1ccccc1)C(=O)N[C@@H](C[C@@H]1CCNC1=O)C(=O)C(=O)NC1CC1 | 50 nM | 210 nM | – | > 50 µM | – | 710 nM | > 50 µM | > 50 µM | > 50 µM | 2000 nM | > 50 µM | > 50 µM | 40 nM
CC(C)C[C@H](NC(=O)OCC(C)(C)Sc1ccccc1)C(=O)N[C@H](C#N)C[C@@H]1CCNC1=O | 60 nM | 490 nM | 410 nM | > 50 µM | – | 1320 nM | > 50 µM | > 50 µM | > 50 µM | 2600 nM | > 50 µM | > 50 µM | 30 nM
CC(C)C[C@H](NC(=O)OCC(C)(C)Oc1ccc(F)cc1)C(=O)N[C@H](C=O)C[C@@H]1CCNC1=O | – | 220 nM | – | > 50 µM | – | 70 nM | > 50 µM | > 50 µM | > 50 µM | 1900 nM | > 50 µM | > 50 µM | 30 nM
[2H]C([2H])(OC(=O)N[C@@H](CC(C)C)C(=O)N[C@H](C=O)C[C@@H]1CCNC1=O)C(C)(C)Sc1ccccc1 | 11 nM | 200 nM | 60 nM | > 50 µM | 3330 | 100 nM | > 50 µM | > 50 µM | > 50 µM | 2000 nM | > 50 µM | > 50 µM | 30 nM
